These results are taken from paper PMC4765323 (Current topics in medicinal chemistry, 2009).

One data set deals with T1, M1 mAChR (M1/CHO cells) (Rattus norvegicus, UniProt P08482).
T1 sequence (P08482 1-460): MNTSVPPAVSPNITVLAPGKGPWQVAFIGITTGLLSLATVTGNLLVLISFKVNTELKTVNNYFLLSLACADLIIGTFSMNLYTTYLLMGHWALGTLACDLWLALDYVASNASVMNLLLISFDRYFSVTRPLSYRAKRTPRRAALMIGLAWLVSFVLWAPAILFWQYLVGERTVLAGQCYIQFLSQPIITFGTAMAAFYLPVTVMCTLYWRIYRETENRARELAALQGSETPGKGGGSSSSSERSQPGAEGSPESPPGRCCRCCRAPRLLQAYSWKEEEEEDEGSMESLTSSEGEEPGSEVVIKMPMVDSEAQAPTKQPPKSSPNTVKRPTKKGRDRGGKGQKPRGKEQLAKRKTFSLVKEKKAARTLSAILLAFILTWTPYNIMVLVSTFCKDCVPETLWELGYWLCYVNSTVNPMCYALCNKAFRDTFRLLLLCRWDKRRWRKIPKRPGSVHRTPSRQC
Briefly: functional cell-based calcium-mobilization assay, M1/CHO cell line. To be noted: read-out: M1 IC50. The essentials:
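Real-time calcium mobilisation in CHO cells expressing M1, with a Z' averaging 0.7. Primary hits from a single-pass library screen were retested in duplicate and counter-screened on mGluR4/CHO cells. IC50 values came from 10-point concentration-response curves run in triplicate, tested in parallel on M4/CHO cells.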

In a further data set the test system is M2-M5 mAChR. The experiment in a line: functional mAChR selectivity, M2-M5 reported together. It counts as cell-based, rat.
A further data set concerns the target T2, M1 mAChR (Homo sapiens, UniProt P11229).
T2 sequence (P11229 1-460): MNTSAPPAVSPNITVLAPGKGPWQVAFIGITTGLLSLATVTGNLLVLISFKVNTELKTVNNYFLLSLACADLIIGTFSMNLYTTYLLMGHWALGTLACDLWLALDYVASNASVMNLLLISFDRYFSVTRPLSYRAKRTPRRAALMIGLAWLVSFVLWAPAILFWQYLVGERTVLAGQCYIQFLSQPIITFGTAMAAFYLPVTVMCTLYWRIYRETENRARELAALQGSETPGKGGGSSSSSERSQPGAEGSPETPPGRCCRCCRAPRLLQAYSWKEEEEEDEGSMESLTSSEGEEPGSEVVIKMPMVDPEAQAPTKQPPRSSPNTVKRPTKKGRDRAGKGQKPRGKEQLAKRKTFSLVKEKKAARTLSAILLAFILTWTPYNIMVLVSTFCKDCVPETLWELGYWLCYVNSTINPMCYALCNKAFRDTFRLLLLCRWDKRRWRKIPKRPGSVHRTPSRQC
Briefly: phosphoinositide. It counts as cell-based. The conditions noted are these: PI hydrolysis, ACh concentration-response curve. The essentials: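 Phosphoinositide hydrolysis was driven by an ACh concentration-response curve, run with and without several test compound concentrations. Rightward shifts of the ACh curve were fitted by Schild analysis to give a Kd and a slope.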

Data set [1] has as its system NMDAR currents in hippocampal CA1 pyramidal cells. The format is cell-based.
A short description of another data set: plasma:brain study. To be noted: male rats, 10 mg/kg i.p. The format is in vivo, Sprauge Dawley rat.
The test system of data set [2] is pilocarpine-induced seizures. Briefly: pilocarpine-induced seizures in vivo. Also noted: species or system mice. The conditions noted are these: pilocarpine 280 mg/kg.
The target of the next data set is T3, Y381A mutant M1 mAChR (Homo sapiens, UniProt P11229, Y381A).
T3 sequence (P11229 1-460 Y381A): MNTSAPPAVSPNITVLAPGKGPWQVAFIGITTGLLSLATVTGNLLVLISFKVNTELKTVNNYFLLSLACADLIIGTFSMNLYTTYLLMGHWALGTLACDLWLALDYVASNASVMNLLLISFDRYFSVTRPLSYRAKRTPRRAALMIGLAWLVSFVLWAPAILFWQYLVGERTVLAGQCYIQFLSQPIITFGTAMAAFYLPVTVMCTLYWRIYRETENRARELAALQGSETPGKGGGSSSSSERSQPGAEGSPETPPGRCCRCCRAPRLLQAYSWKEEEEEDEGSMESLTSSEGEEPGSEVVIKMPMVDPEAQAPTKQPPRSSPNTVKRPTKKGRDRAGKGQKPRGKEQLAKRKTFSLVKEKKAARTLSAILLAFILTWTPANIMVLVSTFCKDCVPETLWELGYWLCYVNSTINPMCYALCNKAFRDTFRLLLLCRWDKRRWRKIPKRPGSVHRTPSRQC
The experiment in a line: mutagenesis experiment, Y381A mutant M1. It counts as cell-based. The conditions noted are these: wherein ACh loses affinity.

The subject of the next data set is M1 receptor versus M2-M5. To be noted: reported for known antagonists, no reference given; cited from earlier work.

For `O=C(CCNS(=O)(=O)c1cccc2nsnc12)N1CCN(c2ccncc2)CC1` [VU0255035], the IC50 on M1 mAChR (M1/CHO cells) was 130 nM; with M2-M5 mAChR (read-out: M2-M5 IC50, functional, one bound for all of M2-M5) it was above 10 µM. Moreover, the “functional selectivity for M1 versus M2-M5” value in the data set with M2-M5 mAChR (functional) is above 75 fold. Further, the “inhibition of M2-M5” value in the data set with M2-M5 mAChR (up to 150 μM in some experiments, concentrations solubility limited) was “little inhibition”. On M1 mAChR, this molecule displayed a Schild slope of 0.90 ± 0.08. Besides, the “block of CCh-potentiated NMDA-evoked current” value in data set [1] (10 μM CCh, 5 μM compound) is reported as “completely blocked”. Also, in data set [1] (compound alone, no CCh), the “effect of compound alone on NMDA-evoked current” value is on record as “no effect”. The BrainAUC/PlasmaAUC in the data set “plasma:brain study” turned out to be 0.48. In data set [2] (compound 10 mg/kg i.p.), the seizure count entry is reported as “statistically significant effect reducing seizure count”. The same molecule gave an animals that died in data set [2] (compound 10 mg/kg i.p. after 40 minutes, 2/8 at 24 hours) of 25%. Besides, on Y381A mutant M1 mAChR, the “antagonism of M1 mAChR responses in Y381A mutant” value was “right shifted”.

B1: MT7 (protein, UniProt Q8QGR0 22-86, looked up)
Muscarinic toxin 7: LTCVKSNSIWFPTSEDCPDGQNLCFKRWQYISPRMYDFTRGCAATCPKAEYRDVINCCGTDKCNK
As to B1, the “M1 selectivity versus M2-M5” value in the data set with M1 receptor versus M2-M5 was > 1,000 fold.

Usually IC50 stands for the concentration at which inhibition is half-maximal.
